Tests used:
[1] = molecular target: Serine/threonine-protein kinase 17B (Homo sapiens) (UniProt O94768); assay: Binding affinity to DRAK2 (unknown origin) assessed as change in melting temperature at 10 uM incubated for 10 mins using SYPRO orange dye by RT-PCR-based fluorescence assay
How it was run: (§1)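 Recombinant kinase domain at 2 μM in 10 mM HEPES pH 7.5, 500 mM NaCl, mixed with 10 μM inhibitor for 10 min at room temperature; SYPRO orange added at 1:1000; temperature-dependent unfolding fluorescence read on a real-time PCR instrument; Tm shift derived by a previously described method.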

[2] = molecular target: Receptor-interacting serine/threonine-protein kinase 2 (Homo sapiens) (UniProt O43353); assay: Binding affinity to RIPK2 (unknown origin) assessed as change in melting temperature at 10 uM incubated for 10 mins using SYPRO orange dye by RT-PCR-based fluorescence assay; how it was run: as §1
Chain of Receptor-interacting serine/threonine-protein kinase 2 (Homo sapiens) (O43353 whole entry): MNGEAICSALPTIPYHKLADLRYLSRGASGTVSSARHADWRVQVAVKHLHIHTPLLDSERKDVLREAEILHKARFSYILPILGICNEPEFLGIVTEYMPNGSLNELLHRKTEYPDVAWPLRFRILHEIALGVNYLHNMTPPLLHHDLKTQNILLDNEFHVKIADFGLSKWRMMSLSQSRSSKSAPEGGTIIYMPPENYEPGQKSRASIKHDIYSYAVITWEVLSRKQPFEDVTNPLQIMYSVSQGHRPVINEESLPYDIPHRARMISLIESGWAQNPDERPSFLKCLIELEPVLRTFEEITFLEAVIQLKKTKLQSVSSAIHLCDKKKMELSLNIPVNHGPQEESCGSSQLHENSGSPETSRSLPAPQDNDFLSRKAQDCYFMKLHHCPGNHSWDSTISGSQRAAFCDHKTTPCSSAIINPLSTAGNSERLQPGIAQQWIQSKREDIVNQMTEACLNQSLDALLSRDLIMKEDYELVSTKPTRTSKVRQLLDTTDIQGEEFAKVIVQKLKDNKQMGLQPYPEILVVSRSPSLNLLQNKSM

[3] = molecular target: Dual specificity protein kinase CLK1 (Homo sapiens, UniProt P49759); conditions: dose 10.0 µM, time 10.0 min
Chain of Dual specificity protein kinase CLK1 (P49759 whole entry, looked up): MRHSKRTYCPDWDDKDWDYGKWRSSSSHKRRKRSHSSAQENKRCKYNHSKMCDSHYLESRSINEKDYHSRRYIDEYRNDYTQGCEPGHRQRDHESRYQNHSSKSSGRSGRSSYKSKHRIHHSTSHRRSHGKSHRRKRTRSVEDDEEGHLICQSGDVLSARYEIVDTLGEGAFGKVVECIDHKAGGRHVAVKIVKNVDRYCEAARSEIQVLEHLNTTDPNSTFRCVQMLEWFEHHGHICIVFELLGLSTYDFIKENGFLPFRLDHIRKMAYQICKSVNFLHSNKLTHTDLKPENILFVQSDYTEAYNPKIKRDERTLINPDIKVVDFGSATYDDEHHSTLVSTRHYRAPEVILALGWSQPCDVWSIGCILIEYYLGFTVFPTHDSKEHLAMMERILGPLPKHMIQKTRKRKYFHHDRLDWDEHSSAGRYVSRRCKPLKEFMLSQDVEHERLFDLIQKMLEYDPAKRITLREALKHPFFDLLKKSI

[4] = molecular target: Dual specificity protein kinase CLK4 (Homo sapiens, UniProt Q9HAZ1); conditions: dose 10.0 µM, time 10.0 min
[5] = molecular target: Tyrosine-protein kinase JAK1 (Homo sapiens) (UniProt P23458); assay: Binding affinity to JAK1 (unknown origin) assessed as change in melting temperature at 10 uM incubated for 10 mins using SYPRO orange dye by RT-PCR-based fluorescence assay; how it was run: as §1
Chain of Tyrosine-protein kinase JAK1 (Homo sapiens) (P23458 whole entry): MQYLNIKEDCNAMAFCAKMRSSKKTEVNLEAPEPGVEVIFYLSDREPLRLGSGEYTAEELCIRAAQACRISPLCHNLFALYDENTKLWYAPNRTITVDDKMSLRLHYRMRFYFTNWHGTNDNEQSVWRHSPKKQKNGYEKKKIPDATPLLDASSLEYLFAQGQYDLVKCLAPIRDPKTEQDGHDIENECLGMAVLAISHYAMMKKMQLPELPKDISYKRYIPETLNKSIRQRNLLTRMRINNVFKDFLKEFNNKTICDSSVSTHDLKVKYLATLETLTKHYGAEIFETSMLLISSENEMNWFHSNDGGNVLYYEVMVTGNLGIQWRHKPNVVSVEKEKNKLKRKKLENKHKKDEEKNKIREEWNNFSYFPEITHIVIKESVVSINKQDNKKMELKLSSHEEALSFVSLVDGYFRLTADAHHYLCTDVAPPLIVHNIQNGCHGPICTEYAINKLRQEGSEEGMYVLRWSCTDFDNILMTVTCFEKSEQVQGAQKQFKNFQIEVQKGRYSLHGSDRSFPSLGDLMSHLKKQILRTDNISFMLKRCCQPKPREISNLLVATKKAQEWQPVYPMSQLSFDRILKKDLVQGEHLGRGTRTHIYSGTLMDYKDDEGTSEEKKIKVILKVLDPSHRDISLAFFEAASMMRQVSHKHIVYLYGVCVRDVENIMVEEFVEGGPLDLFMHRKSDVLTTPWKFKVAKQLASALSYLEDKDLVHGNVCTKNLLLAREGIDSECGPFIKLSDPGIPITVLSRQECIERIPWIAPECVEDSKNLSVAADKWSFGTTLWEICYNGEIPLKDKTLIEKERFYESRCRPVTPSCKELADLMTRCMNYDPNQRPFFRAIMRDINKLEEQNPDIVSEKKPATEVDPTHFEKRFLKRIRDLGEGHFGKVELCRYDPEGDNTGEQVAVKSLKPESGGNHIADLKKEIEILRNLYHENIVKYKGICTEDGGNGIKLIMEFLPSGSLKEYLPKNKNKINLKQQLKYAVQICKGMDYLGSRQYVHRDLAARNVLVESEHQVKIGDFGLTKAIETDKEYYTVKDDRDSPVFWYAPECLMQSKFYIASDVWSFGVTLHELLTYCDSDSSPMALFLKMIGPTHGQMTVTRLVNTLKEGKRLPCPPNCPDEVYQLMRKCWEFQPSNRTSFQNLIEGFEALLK

[6] = molecular target: Activin receptor type-1 (Homo sapiens) (UniProt Q04771); assay: Binding affinity to ACVR1 (unknown origin) assessed as change in melting temperature at 10 uM incubated for 10 mins using SYPRO orange dye by RT-PCR-based fluorescence assay; how it was run: as §1
[7] = molecular target: Bone morphogenetic protein receptor type-1B (Homo sapiens) (UniProt O00238); assay: Binding affinity to BMPR1B (unknown origin) assessed as change in melting temperature at 10 uM incubated for 10 mins using SYPRO orange dye by RT-PCR-based fluorescence assay; how it was run: as §1
[8] = molecular target: Glycogen synthase kinase-3 beta (Homo sapiens) (UniProt P49841); assay: Binding affinity to GSK3B (unknown origin) assessed as change in melting temperature at 10 uM incubated for 10 mins using SYPRO orange dye by RT-PCR-based fluorescence assay; how it was run: as §1
Chain of Glycogen synthase kinase-3 beta (Homo sapiens) (P49841 whole entry, looked up): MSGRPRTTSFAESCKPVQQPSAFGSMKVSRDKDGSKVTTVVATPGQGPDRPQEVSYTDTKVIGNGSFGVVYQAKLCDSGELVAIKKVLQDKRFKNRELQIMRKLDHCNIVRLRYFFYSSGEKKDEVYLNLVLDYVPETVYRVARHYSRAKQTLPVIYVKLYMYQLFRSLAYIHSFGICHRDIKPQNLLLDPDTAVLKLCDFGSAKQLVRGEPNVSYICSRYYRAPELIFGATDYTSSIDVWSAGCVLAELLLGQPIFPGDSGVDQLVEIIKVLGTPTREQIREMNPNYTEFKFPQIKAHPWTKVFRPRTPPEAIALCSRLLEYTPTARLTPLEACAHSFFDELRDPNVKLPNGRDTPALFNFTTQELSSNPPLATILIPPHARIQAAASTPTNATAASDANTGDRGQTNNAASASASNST

[9] = molecular target: AP2-associated protein kinase 1 (Homo sapiens) (UniProt Q2M2I8); assay: Binding affinity to AAK1 (unknown origin) assessed as change in melting temperature at 10 uM incubated for 10 mins using SYPRO orange dye by RT-PCR-based fluorescence assay; how it was run: as §1
[10] = molecular target: Activin receptor type-1B (Homo sapiens) (UniProt P36896); assay: Binding affinity to ACVR1B (unknown origin) assessed as change in melting temperature at 10 uM incubated for 10 mins using SYPRO orange dye by RT-PCR-based fluorescence assay; how it was run: as §1
Chain of Activin receptor type-1B (Homo sapiens) (P36896 whole entry): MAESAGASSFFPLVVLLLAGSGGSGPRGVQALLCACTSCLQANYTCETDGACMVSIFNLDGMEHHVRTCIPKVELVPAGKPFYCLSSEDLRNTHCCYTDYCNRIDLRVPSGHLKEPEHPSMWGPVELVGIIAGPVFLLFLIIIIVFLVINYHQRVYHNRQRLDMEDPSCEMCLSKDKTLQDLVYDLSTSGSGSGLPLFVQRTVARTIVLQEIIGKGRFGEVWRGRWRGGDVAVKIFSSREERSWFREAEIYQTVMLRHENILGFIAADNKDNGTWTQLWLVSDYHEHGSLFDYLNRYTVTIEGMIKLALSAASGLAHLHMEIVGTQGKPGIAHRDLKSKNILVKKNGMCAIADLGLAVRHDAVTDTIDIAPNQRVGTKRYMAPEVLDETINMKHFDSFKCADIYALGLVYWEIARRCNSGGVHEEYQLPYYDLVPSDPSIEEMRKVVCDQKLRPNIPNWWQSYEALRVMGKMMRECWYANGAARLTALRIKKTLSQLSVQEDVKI

[11] = molecular target: Myosin light chain kinase family member 4 (Homo sapiens) (UniProt Q86YV6); assay: Binding affinity to SgK085 (unknown origin) assessed as change in melting temperature at 10 uM incubated for 10 mins using SYPRO orange dye by RT-PCR-based fluorescence assay; how it was run: as §1
[12] = molecular target: Bone morphogenetic protein receptor type-2 (Homo sapiens) (UniProt Q13873); assay: Binding affinity to BMPR2 (unknown origin) assessed as change in melting temperature at 10 uM incubated for 10 mins using SYPRO orange dye by RT-PCR-based fluorescence assay; how it was run: as §1
[13] = molecular target: Ribosomal protein S6 kinase alpha-1 (Homo sapiens) (UniProt Q15418); assay: Binding affinity to RSK1B (unknown origin) assessed as change in melting temperature at 10 uM incubated for 10 mins using SYPRO orange dye by RT-PCR-based fluorescence assay
Chain of Ribosomal protein S6 kinase alpha-1 (Homo sapiens) (Q15418 whole entry, looked up): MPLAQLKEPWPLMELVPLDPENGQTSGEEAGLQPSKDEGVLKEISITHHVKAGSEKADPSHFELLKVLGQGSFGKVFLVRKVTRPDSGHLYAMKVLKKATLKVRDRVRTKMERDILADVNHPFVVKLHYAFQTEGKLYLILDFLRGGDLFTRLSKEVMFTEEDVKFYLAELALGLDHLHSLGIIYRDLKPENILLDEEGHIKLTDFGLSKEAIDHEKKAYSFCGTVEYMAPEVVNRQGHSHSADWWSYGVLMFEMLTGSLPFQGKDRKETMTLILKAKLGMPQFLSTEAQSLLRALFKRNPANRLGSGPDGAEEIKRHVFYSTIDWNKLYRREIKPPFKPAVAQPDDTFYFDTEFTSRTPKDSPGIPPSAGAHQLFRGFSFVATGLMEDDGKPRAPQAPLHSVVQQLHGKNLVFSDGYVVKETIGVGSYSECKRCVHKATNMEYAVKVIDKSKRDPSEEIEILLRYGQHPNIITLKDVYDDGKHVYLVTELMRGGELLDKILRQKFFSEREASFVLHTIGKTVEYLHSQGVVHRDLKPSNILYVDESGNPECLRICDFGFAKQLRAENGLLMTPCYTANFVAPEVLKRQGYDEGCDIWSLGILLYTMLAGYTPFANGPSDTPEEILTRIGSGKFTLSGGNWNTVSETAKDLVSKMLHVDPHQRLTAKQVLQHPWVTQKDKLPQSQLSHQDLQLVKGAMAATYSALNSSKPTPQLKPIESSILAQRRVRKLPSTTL

[14] = molecular target: T1, Serine/threonine-protein kinase haspin (Homo sapiens) (UniProt Q8TF76); assay: Binding affinity to haspin (unknown origin) assessed as change in melting temperature at 10 uM incubated for 10 mins using SYPRO orange dye by RT-PCR-based fluorescence assay; how it was run: as §1
T1 sequence (whole entry): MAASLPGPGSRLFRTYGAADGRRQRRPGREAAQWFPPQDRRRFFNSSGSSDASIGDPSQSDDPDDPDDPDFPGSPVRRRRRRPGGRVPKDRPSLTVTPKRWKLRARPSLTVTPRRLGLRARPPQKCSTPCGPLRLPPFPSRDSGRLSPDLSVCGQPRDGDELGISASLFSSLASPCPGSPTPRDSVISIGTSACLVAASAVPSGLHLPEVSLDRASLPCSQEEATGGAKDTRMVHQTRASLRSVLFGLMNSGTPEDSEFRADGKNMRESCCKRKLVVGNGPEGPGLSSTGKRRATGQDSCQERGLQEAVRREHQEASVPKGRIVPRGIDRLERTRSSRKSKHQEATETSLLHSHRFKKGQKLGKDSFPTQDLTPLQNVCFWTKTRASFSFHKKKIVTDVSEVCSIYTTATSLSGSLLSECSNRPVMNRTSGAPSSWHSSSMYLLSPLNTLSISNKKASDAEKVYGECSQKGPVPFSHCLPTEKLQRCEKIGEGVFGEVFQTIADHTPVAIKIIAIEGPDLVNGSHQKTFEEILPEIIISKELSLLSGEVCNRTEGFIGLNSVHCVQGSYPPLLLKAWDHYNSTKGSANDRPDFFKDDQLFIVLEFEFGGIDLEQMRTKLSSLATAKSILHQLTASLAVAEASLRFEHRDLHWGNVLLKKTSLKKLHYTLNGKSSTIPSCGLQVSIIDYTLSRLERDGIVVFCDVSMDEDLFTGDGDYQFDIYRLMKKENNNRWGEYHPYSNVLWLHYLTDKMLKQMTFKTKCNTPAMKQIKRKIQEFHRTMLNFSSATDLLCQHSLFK

[15] = molecular target: Activin receptor type-2B (Homo sapiens) (UniProt Q13705); assay: Binding affinity to ACTR2B (unknown origin) assessed as change in melting temperature at 10 uM incubated for 10 mins using SYPRO orange dye by RT-PCR-based fluorescence assay; how it was run: as §1
[16] = molecular target: Casein kinase I isoform epsilon (Homo sapiens) (UniProt P49674); assay: Binding affinity to CSNK1E (unknown origin) assessed as change in melting temperature at 10 uM incubated for 10 mins using SYPRO orange dye by RT-PCR-based fluorescence assay; how it was run: as §1
Chain of Casein kinase I isoform epsilon (Homo sapiens) (P49674 whole entry, looked up, canonical isoform): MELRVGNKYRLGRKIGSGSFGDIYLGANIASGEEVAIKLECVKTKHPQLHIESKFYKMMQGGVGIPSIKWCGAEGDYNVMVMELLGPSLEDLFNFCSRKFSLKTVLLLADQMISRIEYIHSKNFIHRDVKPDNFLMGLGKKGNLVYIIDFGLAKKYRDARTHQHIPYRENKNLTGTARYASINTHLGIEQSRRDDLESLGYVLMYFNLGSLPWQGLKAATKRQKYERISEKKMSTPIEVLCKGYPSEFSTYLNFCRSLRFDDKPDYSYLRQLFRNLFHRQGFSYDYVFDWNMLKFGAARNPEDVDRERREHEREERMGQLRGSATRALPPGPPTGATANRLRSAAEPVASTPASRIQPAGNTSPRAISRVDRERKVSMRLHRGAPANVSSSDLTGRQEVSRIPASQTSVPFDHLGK

[17] = molecular target: Serine/threonine-protein kinase pim-2 (Homo sapiens) (UniProt Q9P1W9); assay: Binding affinity to PIM2 (unknown origin) assessed as change in melting temperature at 10 uM incubated for 10 mins using SYPRO orange dye by RT-PCR-based fluorescence assay; how it was run: as §1
Chain of Serine/threonine-protein kinase pim-2 (Homo sapiens) (Q9P1W9 whole entry, looked up): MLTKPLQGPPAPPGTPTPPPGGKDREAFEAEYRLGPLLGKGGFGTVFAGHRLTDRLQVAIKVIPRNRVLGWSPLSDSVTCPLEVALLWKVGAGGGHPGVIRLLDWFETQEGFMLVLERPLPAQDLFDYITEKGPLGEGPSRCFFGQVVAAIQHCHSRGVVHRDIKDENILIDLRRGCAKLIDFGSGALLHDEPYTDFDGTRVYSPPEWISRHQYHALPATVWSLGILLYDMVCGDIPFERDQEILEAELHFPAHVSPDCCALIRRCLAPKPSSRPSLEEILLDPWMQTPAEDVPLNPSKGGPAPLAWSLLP

Measured: ΔTm

Chain of Serine/threonine-protein kinase 17B (Homo sapiens) (O94768 whole entry, the tested form may be a part): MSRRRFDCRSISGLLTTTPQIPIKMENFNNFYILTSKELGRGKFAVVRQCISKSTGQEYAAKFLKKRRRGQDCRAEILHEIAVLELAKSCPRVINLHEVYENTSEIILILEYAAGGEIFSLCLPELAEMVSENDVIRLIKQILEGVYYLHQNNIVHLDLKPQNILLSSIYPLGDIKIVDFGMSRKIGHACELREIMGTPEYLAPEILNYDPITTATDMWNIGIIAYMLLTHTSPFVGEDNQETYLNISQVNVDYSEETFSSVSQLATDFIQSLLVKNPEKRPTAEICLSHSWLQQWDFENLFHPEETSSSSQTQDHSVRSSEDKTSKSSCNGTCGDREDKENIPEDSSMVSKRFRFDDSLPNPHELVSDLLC

CC(=O)c1cccc(-c2cnc3ccc(NCC4CC4)nn23)c1
> 6 °C: [4] | [5] | [6] | [7] | [9] | [10] | [12] | [14] | [15]
> 4 °C: [1] | [2] | [3] | [8] | [11] | [13] | [16] | [17]
